According to ChEMBL document CHEMBL1151954, “Photinides A-F, cytotoxic benzofuranone-derived gamma-lactones from the plant endophytic fungus Pestalotiopsis photiniae” (2009):
Calls of active or inactive are those of the source. The calls are words filed in the database; no cut-off is given here.

Columns and labels:
HeLa = assay: Cytotoxicity against human HeLa cells at 10 ug/ml after 4 hrs by MTT assay; type: functional, cell-based
Summary of the method: (§1)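 MTT assay in 96-well plates, 10^4 cells per well, attached overnight. Cells were exposed to compound diluted in medium from 10 mg/mL DMSO stocks (vehicle control 0.2% DMSO) at 37 °C, 5% CO2, for 4 h, then changed to fresh DMEM. MTT (0.5 mg/mL) was added for 3 h at 37 °C in the dark. Formazan was dissolved in DMSO and read at 540 nm; results given as inhibitory rate.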

MDA-MB-231 = assay: Cytotoxicity against human MDA-MB-231 cells at 10 ug/ml after 4 hrs by MTT assay; type: functional; summary of the method: as §1

Row | SMILES | Activity (HeLa) | Activity (MDA-MB-231)
1 | COc1cccc2c1C(=O)[C@]1(O2)O[C@@]1(CO)[C@@H]1OC(=O)C[C@H]1C | inactive | 24.6%
2 | COc1cccc2c1C(=O)/C(=C(\CO)[C@@H]1OC(=O)C[C@H]1C)O2 [PHOTINIDE A] | inactive | 24.4%
3 | C[C@@H]1CC(=O)O[C@H]1/C(CO)=C1/Oc2cccc(O)c2C1=O [PHOTINIDE D] | inactive | 24.4%
4 | COc1cccc2c1C(=O)[C@@]1(O2)O[C@]1(CO)[C@@H]1OC(=O)C[C@H]1C | inactive | Active
5 | COc1cccc2c1C(=O)/C(=C(/CO)[C@@H]1OC(=O)C[C@H]1C)O2 [PHOTINIDE B] | inactive | 24.2%
6 | C[C@@H]1CC(=O)O[C@H]1/C(CO)=C1\Oc2cccc(O)c2C1=O [PHOTINIDE C] | inactive | 23.1%
